pIC50: −log10 of the molar value. Values after ≈ are worked out from the molar mass of the structure shown.
Key:
P388 [1] = test: (§1) Ratio of IC50 of p388 and p388CPT5 cell lines; format: functional, Mus musculus
How it was run: (§2)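 Murine P388 leukaemia cells and camptothecin-resistant P388CPT5 cells were exposed to graded drug concentrations for 96 h at 37 °C. Viability was read by neutral red staining and the 50% growth-inhibitory concentration (IC50) taken for each line. The resistance ratio is IC50(P388CPT5)/IC50(P388).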

CEM-SS [2] = test: Selective Index of against HIV -I Lai infected CEM-SS cells.; format: functional, Homo sapiens
How it was run: (§3)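 CEM-SS cells kept at 37 °C, 5% CO2 in RPMI 1640 with 10% decomplemented FBS, infected with HIV-1 Lai. Antiviral IC50 from reverse transcriptase activity of virus particles released into the medium. Cytotoxicity (CC50) measured in parallel. Selectivity index = CC50/IC50.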

P388 [3] = test: In vitro inhibitory concentration against murine P388 leukemia cell proliferation; format: functional, cell-based; conditions: Mus musculus
How it was run: (§4)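 Murine P388 leukemia cells, or the camptothecin-resistant P388CPT5 subline, exposed 96 h at 37 °C to a range of drug concentrations. Viability scored by neutral red staining. IC50 taken as the concentration giving 50% growth inhibition.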

[4] = as §1; format: functional; how it was run: as §2
P388CPT5 = test: In vitro inhibitory concentration against murine P388CPT5 leukemia cell proliferation; format: functional, cell-based; conditions: Mus musculus; how it was run: as §4
[5] = target: T1, DNA topoisomerase 1 (Mus musculus) (UniProt Q04750)
T1 sequence (whole entry): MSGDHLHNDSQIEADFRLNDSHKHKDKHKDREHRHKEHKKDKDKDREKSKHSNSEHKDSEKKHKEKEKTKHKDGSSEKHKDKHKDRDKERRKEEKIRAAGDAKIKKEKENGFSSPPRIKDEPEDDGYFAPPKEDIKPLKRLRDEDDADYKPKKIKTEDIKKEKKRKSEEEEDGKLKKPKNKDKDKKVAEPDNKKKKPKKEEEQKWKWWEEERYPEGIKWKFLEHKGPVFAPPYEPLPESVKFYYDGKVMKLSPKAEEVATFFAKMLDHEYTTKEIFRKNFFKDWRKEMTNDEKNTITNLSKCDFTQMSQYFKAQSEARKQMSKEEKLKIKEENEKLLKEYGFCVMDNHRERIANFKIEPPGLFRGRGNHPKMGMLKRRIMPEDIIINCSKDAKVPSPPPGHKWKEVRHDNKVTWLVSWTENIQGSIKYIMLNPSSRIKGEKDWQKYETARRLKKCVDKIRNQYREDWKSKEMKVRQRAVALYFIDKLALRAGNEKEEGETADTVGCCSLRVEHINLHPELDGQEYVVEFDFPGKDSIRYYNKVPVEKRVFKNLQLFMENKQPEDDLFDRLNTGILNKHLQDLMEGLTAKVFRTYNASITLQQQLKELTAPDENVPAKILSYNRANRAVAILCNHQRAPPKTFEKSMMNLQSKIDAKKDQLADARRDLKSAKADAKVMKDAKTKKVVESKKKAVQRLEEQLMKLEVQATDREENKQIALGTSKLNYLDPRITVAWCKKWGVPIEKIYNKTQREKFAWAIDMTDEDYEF

P388 [6] = test: Compound was tested for drug bound to whole cells (P388 leukemia) before centrifugation at 320 nm.; format: functional, Mus musculus
How it was run: (§5)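 Exponentially growing P388 cells (1.5 × 10^6 per mL) incubated with drug, usually 100 µM, for 30 min at 37 °C. Excitation 320 nm, emission 400–600 nm. Whole-cell spectrum read before centrifugation. Pellet spectrum read after one HBSS wash and resuspension in drug-free buffer. Intensities expressed relative to free rebeccamycin; fraction change is whole-cell versus free drug.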

P388 [7] = test: Compound was tested for drug bound to cell pellet (P388 leukemia) after centrifugation at 320 nm.; format: functional, Mus musculus; how it was run: as §5
P388 [8] = test: Fraction change in percent is observed.; format: functional, Mus musculus; how it was run: as §5
CEM-SS [9] = test: The cytotoxicity was evaluated in HIV -I Lai infected CEM-SS cells.; format: functional; conditions: Homo sapiens; how it was run: as §3
CEM-SS [10] = test: Compound was tested for anti-HIV activity in HIV -I Lai infected CEM-SS cells.; format: functional, cell-based; conditions: Homo sapiens; how it was run: as §3
[11] = test system: DNA topoisomerase 1 (Bos taurus); test: Compound was tested for anti microbial activity against topoisomerase I.
Bacillus cereus = test: Compound was tested for antimicrobial activity against a gram-positive bacterium Bacillus cereus; format: functional
How it was run: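 Bacillus cereus ATCC 14579 in Mueller-Hinton broth, pH 7.4, incubated 24 h at 27 °C. Compounds diluted in DMSO over 12 tubes spanning 100 to 0.05 µg/mL. MIC read from the dilution series.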

Row | SMILES | Ratio (P388 [1]) | Selectivity index (CEM-SS [2]) | pIC50 (P388 [3]) | Ratio [4] | pIC50 (P388CPT5) | MIC [5] [µM] | Whole-cell fluorescence relative to free drug (P388 [6]) | Activity (P388 [7]) | Fraction change (P388 [8]) [%] | CC50 (CEM-SS [9]) [nM] | pIC50 (CEM-SS [10]) | MIC [11] [µM] | MIC (Bacillus cereus) [µM]
1 | CO[C@H]1[C@H](O)[C@@H](O)[C@H](n2c3ccc(Br)cc3c3c4c(c5c6cc(Br)ccc6[nH]c5c32)C(=O)OC4=O)O[C@@H]1CO | 8.3 | 1.9 | – | – | – | – | – | – | – | – | – | – | –
2 | CO[C@H]1[C@H](O)[C@@H](O)[C@H](n2c3ccccc3c3c4c(c5c6ccccc6[nH]c5c32)C(=O)OC4=O)O[C@@H]1CO | >3.1 | >1.98 SI | – | – | – | – | – | – | – | – | – | – | –
3 | CC[C@@]1(O)C(=O)OCc2c1cc1n(c2=O)Cc2cc3ccccc3nc2-1 [CAMPTOTHECIN] | – | – | 7.49 | 87.5 | 5.55 | 0.086 (≈ 0.03 µg/mL) | – | – | – | – | – | – | –
4 | CO[C@H]1[C@H](O)[C@@H](O)[C@H](n2c3ccccc3c3c4c(c5c6ccccc6[nH]c5c32)C(=O)NC4=O)O[C@@H]1CO | >28 | 5.6 | – | – | – | – | 0.38 | 0.33 | -26 | – | – | – | –
5 | CO[C@H]1[C@H](O)[C@@H](O)[C@H](n2c3c(Cl)cccc3c3c4c(c5c6cccc(Cl)c6[nH]c5c32)C(=O)N(C)C4=O)O[C@@H]1CO | – | 1.6 | – | – | – | – | – | – | – | 8000 | 5.31 | – | –
6 | CO[C@H]1[C@H](O)[C@@H](O)[C@H](n2c3ccccc3c3c4c(c5c6ccccc6[nH]c5c32)C(=O)N(C)C4=O)O[C@@H]1CO | – | 2 | 6.17 | – | – | – | – | – | – | 7900 | 5.40 | – | –
7 | COC1C(CO)OC(n2c3ccc(Br)cc3c3c4c(c5c6cc(Br)ccc6[nH]c5c32)C(=O)N(C)C4=O)C(O)C1O (configuration not stated) | >3 | 1.3 | 5.31 | – | < 4.82 | – | 0.46 | 0.24 | 13 | 1490 | 5.93 | > 15 | > 74
8 | CO[C@H]1[C@H](O)[C@@H](O)[C@H](n2c3c(Cl)cccc3c3c4c(c5c6cccc(Cl)c6[nH]c5c32)C(=O)NC4=O)O[C@@H]1CO [REBECCAMYCIN] | 8.5 | 2 SI | – | – | – | – | 1.29 | 0.81 | 29 | – | – | – | –
9 | COC1C(CO)OC(n2c3ccc(Br)cc3c3c4c(c5c6cc(Br)ccc6[nH]c5c32)C(=O)NC4=O)C(O)C1O (configuration not stated) | >58 | 4.8 | 6.59 | – | < 4.82 | – | 0.15 | 0.08 | 46 | 340 | 7.15 | 0.15 (≈ 0.0989 µg/mL) | 19 (≈ 12.5 µg/mL)
